In ChEMBL document CHEMBL1126641, “Synthesis and opioid activity of dynorphin A-(1-13)NH2 analogues containing cis- and trans-4-aminocyclohexanecarboxylic acid” (J Med Chem, 1993):
Several values for one entry are separate records, joined by “and”; a condition that tells them apart may be missing. Equal values may be shown once. Residues, ends and D or L forms follow the SMILES beside them.

Assays:
[1] = biological target: Kappa-type opioid receptor (Cavia porcellus, UniProt P41144); test: Compound was tested for binding affinity towards kappa opioid receptor in guinea pig cerebellar membrane using [3H]bremazocine; format: cell membranes, Cerebellum
Outline: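 Competitive inhibition of [3H]bremazocine binding to guinea pig cerebellar membranes. The incubation mixtures contained 100 nM DAMGO. Affinity is reported as Ki.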

[2] = biological target: Delta-type opioid receptor (Rattus norvegicus, UniProt P33533); test: Compound was tested for binding affinity towards delta-opioid receptor in rat forebrain membrane using [3H]DPDPE; format: cell membranes
[3] = biological target: T1, Opioid receptors; mu/kappa/delta (Homo sapiens, UniProt P41145+P41143+P35372); test: Opioid receptor activity in guinea pig ileum assay; format: tissue-based, Cavia porcellus; details: target entry is the homologue from another species
Mu-type opioid receptor = Mu-type opioid receptor (Rattus norvegicus, UniProt P33535); test: Compound was tested for binding affinity towards mu-opioid receptor in rat forebrain membrane using [3H]DAMGO; format: cell membranes
[4] = biological target: T1, Opioid receptors; mu/kappa/delta; test: ratio is kappa/mu/delta opioid receptors; format: protein assay
Outline: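 The Ki ratio κ/μ/δ is taken from three binding assays. κ: [3H]bremazocine on guinea pig cerebellar membranes, with 100 nM DAMGO present. μ: [3H]DAMGO on rat forebrain membranes. δ: [3H]DPDPE on rat forebrain membranes.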

Chain of Delta-type opioid receptor (P33533 whole entry): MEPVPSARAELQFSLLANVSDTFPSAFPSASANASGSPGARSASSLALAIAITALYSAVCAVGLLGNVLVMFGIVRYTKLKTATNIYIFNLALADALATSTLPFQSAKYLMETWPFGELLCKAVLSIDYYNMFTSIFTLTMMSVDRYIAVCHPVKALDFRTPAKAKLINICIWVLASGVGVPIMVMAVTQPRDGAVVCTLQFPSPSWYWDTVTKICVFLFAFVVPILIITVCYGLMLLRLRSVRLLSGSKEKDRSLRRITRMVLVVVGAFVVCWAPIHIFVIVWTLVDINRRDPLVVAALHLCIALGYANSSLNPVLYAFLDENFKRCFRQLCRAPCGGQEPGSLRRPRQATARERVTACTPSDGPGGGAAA
Chain of Kappa-type opioid receptor (P41144 whole entry): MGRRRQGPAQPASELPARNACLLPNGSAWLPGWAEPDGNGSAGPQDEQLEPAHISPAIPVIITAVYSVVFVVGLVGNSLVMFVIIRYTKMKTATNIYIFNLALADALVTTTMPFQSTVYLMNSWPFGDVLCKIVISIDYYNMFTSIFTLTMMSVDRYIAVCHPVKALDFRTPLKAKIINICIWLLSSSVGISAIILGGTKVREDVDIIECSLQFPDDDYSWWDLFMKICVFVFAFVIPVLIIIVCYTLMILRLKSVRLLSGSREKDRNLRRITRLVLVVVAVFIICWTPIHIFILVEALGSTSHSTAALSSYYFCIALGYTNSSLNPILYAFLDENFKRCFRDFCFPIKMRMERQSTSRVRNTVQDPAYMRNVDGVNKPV
Chain of Mu-type opioid receptor (P33535 whole entry): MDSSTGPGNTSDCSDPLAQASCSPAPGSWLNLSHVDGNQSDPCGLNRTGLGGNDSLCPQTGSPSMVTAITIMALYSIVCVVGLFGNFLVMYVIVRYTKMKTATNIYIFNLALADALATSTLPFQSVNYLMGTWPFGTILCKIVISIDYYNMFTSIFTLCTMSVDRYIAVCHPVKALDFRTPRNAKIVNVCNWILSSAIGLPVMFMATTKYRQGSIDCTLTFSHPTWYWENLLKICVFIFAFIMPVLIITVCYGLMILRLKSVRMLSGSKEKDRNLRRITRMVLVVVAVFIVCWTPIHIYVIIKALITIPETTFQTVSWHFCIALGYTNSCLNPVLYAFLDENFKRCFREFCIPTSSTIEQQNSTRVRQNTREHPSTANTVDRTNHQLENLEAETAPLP
T1 sequence (P35372 whole entry, looked up): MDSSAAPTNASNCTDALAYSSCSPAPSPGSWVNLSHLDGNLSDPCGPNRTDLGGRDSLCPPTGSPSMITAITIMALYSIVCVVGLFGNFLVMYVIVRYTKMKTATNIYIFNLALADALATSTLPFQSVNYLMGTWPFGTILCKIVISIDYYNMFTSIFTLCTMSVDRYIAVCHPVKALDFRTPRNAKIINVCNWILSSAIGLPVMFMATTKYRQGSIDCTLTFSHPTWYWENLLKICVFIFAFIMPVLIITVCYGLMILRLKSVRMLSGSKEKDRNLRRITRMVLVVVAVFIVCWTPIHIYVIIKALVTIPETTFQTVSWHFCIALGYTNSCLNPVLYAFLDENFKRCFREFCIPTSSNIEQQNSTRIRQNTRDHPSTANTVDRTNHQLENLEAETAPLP
T1 sequence (P41143 whole entry, looked up): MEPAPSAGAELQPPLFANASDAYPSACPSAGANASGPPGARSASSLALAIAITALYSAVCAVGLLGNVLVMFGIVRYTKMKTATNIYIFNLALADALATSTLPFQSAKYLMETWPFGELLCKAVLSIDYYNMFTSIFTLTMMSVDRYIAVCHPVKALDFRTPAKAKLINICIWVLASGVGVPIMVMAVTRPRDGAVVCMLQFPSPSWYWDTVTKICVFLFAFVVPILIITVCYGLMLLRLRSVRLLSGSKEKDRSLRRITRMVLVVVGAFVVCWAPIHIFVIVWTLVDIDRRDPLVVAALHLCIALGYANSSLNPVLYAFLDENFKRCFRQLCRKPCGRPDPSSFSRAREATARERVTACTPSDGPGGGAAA
T1 sequence (P41145 whole entry, looked up): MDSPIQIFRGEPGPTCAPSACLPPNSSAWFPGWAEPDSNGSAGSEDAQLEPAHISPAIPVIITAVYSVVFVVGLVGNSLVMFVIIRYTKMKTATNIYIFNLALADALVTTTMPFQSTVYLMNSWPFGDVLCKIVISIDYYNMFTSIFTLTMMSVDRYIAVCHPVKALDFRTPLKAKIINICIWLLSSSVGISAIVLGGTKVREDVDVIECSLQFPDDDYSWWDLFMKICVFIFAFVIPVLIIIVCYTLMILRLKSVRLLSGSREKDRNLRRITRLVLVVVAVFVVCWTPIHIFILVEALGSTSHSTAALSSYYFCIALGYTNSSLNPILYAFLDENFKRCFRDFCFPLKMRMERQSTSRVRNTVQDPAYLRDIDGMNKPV

CC[C@H](C)[C@H](NC(=O)[C@H](CCCN=C(N)N)NC(=O)[C@H](CCCN=C(N)N)NC(=O)[C@H](CC(C)C)NC(=O)[C@H](Cc1ccccc1)NC(=O)CNC(=O)CNC(=O)[C@@H](N)Cc1ccc(O)cc1)C(=O)N[C@@H](CCCN=C(N)N)C(=O)N1CCC[C@H]1C(=O)N[C@@H](CCCCN)C(=O)N[C@@H](CC(C)C)C(=O)N[C@@H](CCCCN)C(N)=O
Ki [1]: 0.146 nM
Ki [2]: 3.88 nM
IC50 [3]: 0.24 nM
Ki (Mu-type opioid receptor): 0.194 nM

CC[C@H](C)[C@H](NC(=O)[C@H](CCCN=C(N)N)NC(=O)[C@H](CCCN=C(N)N)NC(=O)[C@H](CC(C)C)NC(=O)[C@H](Cc1ccccc1)NC(=O)CNC(=O)C(C)(C)NC(=O)[C@@H](N)Cc1ccc(O)cc1)C(=O)N[C@@H](CCCN=C(N)N)C(=O)N1CCC[C@H]1C(=O)N[C@@H](CCCCN)C(=O)N[C@@H](CC(C)C)C(=O)N[C@@H](CCCCN)C(N)=O (HELM PEPTIDE1{Y.[Aib].G.F.L.R.R.I.R.P.K.L.K.[am]}$$$$V2.0)
Ki [1]: 50 nM
Ki (Mu-type opioid receptor): 10 nM

CC[C@H](C)[C@H](NC(=O)[C@H](CCCN=C(N)N)NC(=O)[C@H](CCCN=C(N)N)NC(=O)[C@H](CC(C)C)NC(=O)[C@H](Cc1ccccc1)NC(=O)C1CCC(NC(=O)[C@@H](N)Cc2ccc(O)cc2)CC1)C(=O)N[C@@H](CCCN=C(N)N)C(=O)N1CCC[C@H]1C(=O)N[C@@H](CCCCN)C(=O)N[C@@H](CC(C)C)C(=O)N[C@@H](CCCCN)C(N)=O (stereo partly specified) (HELM PEPTIDE1{Y.[O=C(C1CCC(N[*:1])CC1)[*:2]].F.L.R.R.I.R.P.K.L.K.[am]}$$$$V2.0)
Ki [1]: 13.4 nM and 9.1 nM
Ratio [4]: 4.62 and 3.66
Ki [2]: 1370 nM and 1910 nM
IC50 [3]: 4090 nM
Ki (Mu-type opioid receptor): 275 nM and 117 nM
